# pEC50, pIC50: −log10 of the molar value. The source made the active and inactive calls. No cut-off for these calls is given here.
# Assays:
# [1] = target: Human immunodeficiency virus type 1 integrase (Human immunodeficiency virus 1, UniProt Q7ZJM1); experiment: Inhibition of HIV1 His6-tagged integrase assessed as inhibition of interaction with recombinant flag-tagged LEDGF/p75 incubated for 30 mins prior to substrate addition measured after 1 hr by AlphaScreen assay
# In short: (§1)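 AlphaScreen in 25 mM Tris-HCl pH 7.4, 150 mM NaCl, 1 mM MgCl2, 0.01% Tween-20 and 0.1% BSA. His6-integrase (300 nM final) was preincubated with compound for 30 min at 4°C. Flag-LEDGF/p75 (100 nM) was then added for 1 h at 4°C. Ni-chelate acceptor and anti-flag donor beads (20 μg/ml each) followed for 1 h at 30°C, protected from light. Acceptor emission was read.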
# [2] = target: Human immunodeficiency virus type 1 integrase (Human immunodeficiency virus 1) (UniProt Q7ZJM1); experiment: Inhibition of HIV1 His6-tagged integrase assessed as inhibition of interaction with recombinant flag-tagged LEDGF/p75 at 100 uM incubated for 30 mins prior to substrate addition measured after 1 hr by AlphaScreen assay; in short: as §1
# Human immunodeficiency virus type 1 integrase (Human immunodeficiency virus 1), sequence (Q7ZJM1 as listed by the source): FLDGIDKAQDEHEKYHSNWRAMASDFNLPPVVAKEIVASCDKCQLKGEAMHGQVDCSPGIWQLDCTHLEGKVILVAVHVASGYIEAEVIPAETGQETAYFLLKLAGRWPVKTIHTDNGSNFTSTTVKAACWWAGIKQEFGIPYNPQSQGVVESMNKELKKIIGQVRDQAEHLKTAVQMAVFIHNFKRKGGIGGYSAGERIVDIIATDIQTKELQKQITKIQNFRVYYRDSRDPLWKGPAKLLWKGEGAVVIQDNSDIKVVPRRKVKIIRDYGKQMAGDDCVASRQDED
# [3] = Selectivity index, ratio of CC50 for human MT4 cells to EC50 for HIV 3B; type: toxicity, cell-based; conditions: read-out: Ratio CC50/EC50
# In short: (§2)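 HIV(IIIB) stock titrated on MT-4 cells to set the CCID50. MT-4 cells were infected with 100-300 CCID50 in the presence of five-fold serial compound dilutions. Protection from virus-induced cytopathic effect was read spectrophotometrically as MTT reduction to formazan by viable cells. EC50 is the concentration giving 50% protection. CC50 was determined in parallel on cells.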
# [4] = tested on: Human immunodeficiency virus; experiment: Antiviral activity against HIV 3B infected in human MT4 cells assessed as inhibition of virus-induced cytopathic effect by MTT assay; type: functional, organism-based; conditions: Human immunodeficiency virus 1, 3B; in short: as §2
# Human immunodeficiency virus type 1 integrase, sequence (Q7ZJM1 whole entry): as the sequence (Q7ZJM1 as listed by the source) above
Compound,pIC50 [1],inhibition [2],selectivity ratio [3],pEC50 [4]
COc1ccc(/C=C2\SC(=S)N(CCC(=O)O)C2=O)cc1,< 4.00,66%,61,5.62
COc1ccc(/C=C2\SC(=S)N(C(C(=O)O)C(C)C)C2=O)cc1OC (stereo not given),,inactive,,
COc1ccc(/C=C2\SC(=S)N(C(C)CC(=O)O)C2=O)cc1 (stereo not given),,29%,,
CC(C)C(C(=O)O)N1C(=O)/C(=C/c2cccc3ccccc23)SC1=S (stereo not given),4.73,89%,,
CCOc1ccc(/C=C2\SC(=S)N(C(C(=O)O)C(C)C)C2=O)cc1OC (stereo not given),,28%,,
COc1ccc(/C=C2\SC(=S)N(CC(=O)O)C2=O)cc1,,36%,,
CCOc1cc(/C=C2\SC(=S)N(C(C(=O)O)C(C)C)C2=O)ccc1O (stereo not given),4.60,,,
CCOc1cc(/C=C2\SC(=S)N(C(C(=O)O)C(C)C)C2=O)ccc1OC (stereo not given),,20%,,
COc1cc(/C=C2\SC(=S)N(C(C(=O)O)C(C)C)C2=O)ccc1O (stereo not given),,43%,,

# Now from value to compound, other results behind:
pIC50 [1],inhibition [2],Compound,selectivity ratio [3],pEC50 [4]
4.38,,COc1ccc(/C=C2\SC(=S)N(C(C(=O)O)C(C)C)C2=O)cc1 (stereo not given),,
< 4.00,54%,CCC(C(=O)O)N1C(=O)/C(=C/c2ccc(OC)cc2)SC1=S (stereo not given),,
,47%,COc1ccc(/C=C2\SC(=S)N(C(C)C(=O)O)C2=O)cc1 (stereo not given),,
4.36,77%,CC(C)C(C(=O)O)N1C(=O)/C(=C/c2ccc(O)cc2)SC1=S (stereo not given),,
4.80,,COc1ccc2nc(/C=C3\SC(=S)N(C(C(=O)O)C(C)C)C3=O)ccc2c1 (stereo not given),,
